Sampled rows, rich in hits. Any-hit rate of the full collection: about 2.5%.
NR2E3 ag-1: human photoreceptor-specific nuclear receptor agonism; CHO-S Gal4-NCOR/VP16-NR2E3 two-hybrid, luciferase; 0.35% of 360,000 active; Q9Y5X4; inhibition of corepressor binding, % at 3.98 µM;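 active means inhibition above the mean of all tested compounds plus 3 SD, cut at about 70% in these data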;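 further: 0% = DMSO with NR2E3 transfected cells and 100% = cells lacking NR2E3 construct; higher means lower luciferase signal from less NR2E3 corepressor binding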
Target sequence (Q9Y5X4 whole entry, looked up, the tested form may be a part): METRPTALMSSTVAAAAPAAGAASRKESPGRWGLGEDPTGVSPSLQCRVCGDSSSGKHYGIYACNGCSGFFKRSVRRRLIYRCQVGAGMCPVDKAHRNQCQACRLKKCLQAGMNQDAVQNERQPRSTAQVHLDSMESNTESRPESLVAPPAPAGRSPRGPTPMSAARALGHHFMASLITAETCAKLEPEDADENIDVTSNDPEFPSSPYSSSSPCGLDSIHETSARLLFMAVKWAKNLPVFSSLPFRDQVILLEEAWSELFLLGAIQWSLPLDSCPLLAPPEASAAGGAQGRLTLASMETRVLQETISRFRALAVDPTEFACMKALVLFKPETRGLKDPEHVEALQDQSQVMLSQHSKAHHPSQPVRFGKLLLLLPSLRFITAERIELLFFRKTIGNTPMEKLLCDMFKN
KLK7 zymogen act: proKLK7 (human) activation, primary screen; P49862; purified proKLK7, EDANS-DABCYL substrate fluorescence; 100% is mature enzyme control, 0% vehicle; activation, % at 7 µM; 0.9% of 370,000 active; AID 652039;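 active means activation above the mean of all tested compounds plus 3 SD, computed per campaign excluding outliers beyond control limits, cut at about 13% in these data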
NR2E3 ag-2: agonists of human nuclear receptor NR2E3; GST-NR2E3/biotin-RetCOR TR-FRET, 1536-well; 0.12% of 320,000 active; Q9Y5X4; inhibition of corepressor binding, % at 4.78 µM;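 active means percent inhibition above the cutoff of mean plus 3 SD of all tested compounds, set per screening campaign, cut at about 20% in these data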;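 further: 0% = DMSO wells and 100% = biotin wells as full block of FRET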
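Test system – NR2E3–RetCOR corepressor complex · Quantity – NR2E3 fusion 1.35 nM · Buffer or medium – Tris pH 7.5 · Incubation – Compound–protein incubation for 5 h at 4 °C · Technique – TR-FRET, Eu(K)-anti-GST donor, streptavidin-D2 acceptor, ex 340, em 617/671 nm · Evaluation – percent inhibition of 671/617 nm emission ratio versus biotin and DMSO controls · Plate – 1536-well format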
ADAM17 inh: inhibitors of human ADAM17 | P78536 | recombinant ADAM17, EDANS/DABCYL FRET peptide cleavage | inhibition, % at 6.95 µM | 0.83% of 370,000 active;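 active means inhibition above the mean of compounds lying between control limits plus 3 SD, set per campaign, cut at about 8.5% in these data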;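 further: 0% = DMSO-only wells as the low control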
ADAM10 inh: inhibitors of human ADAM10 | recombinant ADAM10, EDANS/DABCYL FRET peptide cleavage, 3 h | inhibition, % at 7 µM | 0.62% of 370,000 active | O14672;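 active means inhibition above a per-campaign cutoff equal to the mean of compounds falling between control-based bounds plus 3 SD, cut at about 20% in these data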;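 further: 0% = DMSO wells while the 100% control is not disclosed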
GASC-1 inh: human JMJD2C demethylase inhibition; Q9H3R0; GST-JMJD2C(1-420) H3K9me3 demethylation, DELFIA europium; inhibition, % at 2.35 µM; 0.069% of 330,000 active; AID 2099;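 active means more than half of a compound's replicate wells show inhibition beyond 50%, single wells judged on their own value; inconclusive means some, but no more than half, of replicates pass 50% inhibition; inactive means no replicate passes 50% inhibition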;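 further: signal counts dimethyl H3K9 product captured on neutravidin plate; 0% = median of DMSO wells and 100% = 0.3 times that DMSO median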
Target sequence (Q9H3R0 1-420 limits assumed): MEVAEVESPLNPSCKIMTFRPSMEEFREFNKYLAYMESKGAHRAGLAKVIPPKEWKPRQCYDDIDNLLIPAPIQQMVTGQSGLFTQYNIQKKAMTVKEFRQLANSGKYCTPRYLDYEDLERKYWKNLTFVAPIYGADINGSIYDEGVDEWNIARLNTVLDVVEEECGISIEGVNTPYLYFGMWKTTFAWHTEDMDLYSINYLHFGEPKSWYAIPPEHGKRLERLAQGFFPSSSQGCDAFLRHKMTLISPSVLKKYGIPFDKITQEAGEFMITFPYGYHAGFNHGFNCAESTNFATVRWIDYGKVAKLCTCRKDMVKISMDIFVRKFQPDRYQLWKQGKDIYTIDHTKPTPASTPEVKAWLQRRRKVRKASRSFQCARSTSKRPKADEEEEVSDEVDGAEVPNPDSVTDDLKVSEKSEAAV
ADAM10 confirm: human ADAM10 inhibition, confirmation. shares compounds with ADAM10 inh. ADAM10 QFRET peptide cleavage, EDANS fluorescence. inhibition, % at 6.95 µM. 1% of 2,100 active;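 active means inhibition above about 20% chosen separately for each screening run, limit read from the data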;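 further: 0% = DMSO wells and 100% = marimastat wells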
ADAM17 counter: counter-screen for ADAM10 exosite inhibitors: inhibitors of human ADAM17. inhibition, % at 6.95 µM. 0.5% of 2,100 active. AID 743214. ADAM17 QFRET peptide cleavage, EDANS fluorescence. shares compounds with ADAM10 inh;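 active means mean triplicate inhibition above the solvent-only control wells' mean plus 3 SD, cut at about 12% in these data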;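 further: 0% = DMSO wells and 100% = marimastat wells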
ADAM10 counter: ADAM10 inhibition, counter-screen for ADAM17 exosite hits. shares compounds with ADAM17 inh. inhibition, % at 6.95 µM. 47% of 2,900 active. recombinant ADAM10, EDANS/DABCYL FRET peptide cleavage, 3 h. AID 743256;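 active means mean inhibition over the triplicate runs exceeds the activity threshold set in the earlier primary screen, cut at about 20% in these data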;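 further: 0% = DMSO wells and 100% = marimastat wells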
ADAM17 confirm: confirmation of inhibitors of human ADAM17; shares compounds with ADAM17 inh; recombinant ADAM17, EDANS/DABCYL QFRET peptide cleavage; inhibition, % at 6.95 µM; AID 743257; 65% of 2,900 active;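 active means mean inhibition across replicates above the hit cutoff set in the primary screen, cut at about 8.5% in these data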;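 further: 0% = DMSO wells and 100% = marimastat wells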
An asterisk follows results filed as active; i = inactive; ? = inconclusive; · = no result given.

SMILES | NR2E3 ag-1 | KLK7 zymogen act | NR2E3 ag-2 | ADAM17 inh | ADAM10 inh | GASC-1 inh | ADAM10 confirm | ADAM17 counter | ADAM10 counter | ADAM17 confirm
O=C(CSc1nnc(COc2ccc(Cl)cc2)n1Cc1ccco1)Nc1ccc(OCc2ccccc2)cc1 | · | -0.1 | · | 4.2 | 6.9 | · | · | · | · | ·
CC(=O)c1cccc(NC(=O)C(OC(=O)c2ccccc2NS(=O)(=O)c2cccs2)c2ccccc2)c1 (stereo not drawn) | -19.3 | -1.6 | 3.3 | 10.1* | 21.4* | -10.2 | 13.1 | 5.1 | 12.4 | 17.9*
Cn1c2ccccc2c(=O)c2cc(C#CC3(O)CCCCC3)ccc21 | -3.9 | -15.3 | -0.6 | -89.3 | -418.8 | 3.3 | · | · | · | ·
Cc1cc(=O)oc2c3c(cc(OCC(=O)Nc4ccc(CCO)cc4)c12)OC(C)(C)CC3 | -21.9 | -37.8 | 2.9 | i | i | 4.1 | · | · | · | ·
O=C(Nc1ccccc1OC(=O)c1ccc(Cl)cc1)c1ccc(Cl)cc1 | -47.2 | 0.5 | 1.6 | 2.4 | -2.4 | 3.8 | · | · | · | ·
COC(=O)[C@]12C[C@H](CC(=O)NCCCN3CCCC3=O)C(=O)N(Cc3ccc(Cl)cc3Cl)C1=C[C@H](C1CCCC1)O[C@@H]2C | · | 0.0 | · | -2.4 | 2.5 | · | · | · | · | ·
O=C(Nc1ccccc1)OCc1cc(-c2ccccc2Cl)on1 | -49.2 | 0.1 | 5.5 | 9.0* | 26.9* | 3.6 | 9.0 | 3.0 | 35.8* | 17.5*
O=C(NCc1ccncc1)C(=O)NC1CC1 | 12.4 | 0.0 | 1.0 | -5.8 | -12.3 | 5.4 | · | · | · | ·
Cc1ccc(NC(=S)NC(=O)C2CCCCC2)c(Br)c1 | -190.8 | 1.1 | · | 14.8* | 33.3* | -1.8 | 3.2 | 1.3 | 10.8 | 9.3*
CSc1ccccc1OCc1cc(C(=O)N2CCc3[nH]cnc3C2c2ccccn2)no1 (stereo not drawn) | 21.3 | -0.8 | -0.2 | 10.9* | 25.3* | 5.3 | 8.0 | 3.5 | -1.3 | 2.4
O=C(CCN1CCCCC1)N/N=C/c1c[nH]c2ccccc12 | 14.4 | -0.1 | 3.4 | -4.0 | -4.9 | 6.7 | · | · | · | ·
COC(=O)c1cc(NS(=O)(=O)c2ccc(N3CCC(C)CC3)c([N+](=O)[O-])c2)cc(C(=O)OC)c1 | 12.6 | -0.3 | -0.4 | 13.0* | 28.1* | 7.3 | 5.5 | 2.6 | 25.7* | 16.7*
Cc1ccc(S(=O)(=O)Nc2ccc(N(C)C)cc2)cc1 | 7.1 | 0.7 | 0.3 | 2.8 | -16.7 | 6.5 | · | · | · | ·
Cc1cccc(NC(=O)c2nc[nH]c2C(=O)N(C)Cc2ccccc2)c1 | -27.3 | 0.1 | 3.3 | 9.4* | 21.4* | 7.1 | 1.8 | -0.1 | 10.3 | 7.2
COc1ccc(S[C@]2(C(=O)N3CCN(C(C)=O)CC3)CC(=O)N(C(=O)/C=C/c3ccccc3)[C@@H]2c2ccc(OC)cc2)cc1 | · | -0.2 | · | -1.3 | -5.9 | · | · | · | · | ·
O=C(Cc1ccc(NC2=NC3CS(=O)(=O)CC3S2)cc1)NCc1ccc(Cl)cc1 (stereo not drawn) | -29.3 | -0.5 | 1.6 | 2.5 | 7.7 | 155.1 | · | · | · | ·
COc1cc2c(cc1OC)C(=O)N1[C@H]3c4cc(Cl)ccc4OC[C@@H]3[C@H](c3ccccc3)[C@]1(C)C(=O)N2 | 12.7 | -1.7 | 0.1 | 11.7* | 28.9* | -2.9 | 15.8 | 4.9 | 34.4* | 19.2*
Cc1noc(C)c1COc1ccccc1C(=O)N(C)CC(=O)Nc1ccc(Cl)c(Cl)c1 | 4.0 | -0.5 | 1.0 | 9.9* | 22.6* | -2.0 | 3.1 | 0.1 | 31.6* | 12.6*
Cc1cccc2cc(CN(Cc3ccco3)C(=O)Nc3cccc(C#N)c3)c(Cl)nc12 | -7.3 | -0.2 | 4.5 | 9.9* | 28.8* | 8.9 | 11.5 | 3.2 | 42.0* | 23.1*
O=c1[nH]c(-c2ccccc2)ncc1OCc1ccccc1 | -15.8 | -0.3 | · | -3.4 | -11.3 | · | · | · | · | ·
COc1cccc(/C=N/NC(=O)CNC(=O)c2cccnc2)c1O | -23.6 | -14.2 | 1.8 | -7.4 | -14.6 | -5.3 | · | · | · | ·
O=C(NCCc1c[nH]c2ccccc12)c1ccc(Sc2ccccc2Cl)c([N+](=O)[O-])c1 | · | 0.1 | · | 9.1* | 22.9* | · | 9.4 | 4.6 | 26.9* | 18.9*
COC(=O)[C@@]12C[C@@H](CC(=O)NCCCCc3ccccc3)C(=O)N(Cc3ccc4c(c3)OCO4)C1=CCC(C)(C)C2 | · | 0.7 | · | 16.7* | 27.3* | · | 5.3 | 2.5 | 28.5* | 15.0*
Cc1ccc(OC(C)C(=O)Nc2ccc(C)c(S(=O)(=O)Nc3ccc(C)cc3C)c2)cc1 (stereo not drawn) | 6.6 | 0.0 | -3.5 | 12.3* | 23.8* | 0.3 | 10.1 | 2.9 | 28.4* | 14.8*
CC(C)C[C@H](NC(=O)c1nc[nH]c1C(=O)NC1CCN(C(=O)OC(C)(C)C)CC1)C(=O)OCc1ccccc1 | -7.3 | 0.5 | -3.4 | 15.8* | 37.1* | -2.1 | 8.6 | 2.7 | 29.4* | 16.0*
SMILES | NR2E3 ag-1 | KLK7 zymogen act | NR2E3 ag-2 | ADAM17 inh | ADAM10 inh | GASC-1 inh | ADAM10 confirm | ADAM17 counter | ADAM10 counter | ADAM17 confirm
CC1CC(C)(C)CC2(C1)NC(=O)N(CC(=O)Nc1ccc(N3CCCCC3)cc1)C2=O (stereo not drawn) | -1.7 | -0.1 | 0.7 | 0.0 | 7.2 | -29.1 | · | · | · | ·
C[C@@H]1CN([C@H](C)CO)C(=O)c2cc(NC(=O)Nc3ccc(C(F)(F)F)cc3)ccc2O[C@H]1CN(C)S(=O)(=O)c1ccccc1 | 3.4 | -0.4 | · | 11.0* | 28.3* | 41.8 | 5.9 | 2.5 | 28.0* | 15.7*
O=C(CNC(=O)c1[nH]cnc1C(=O)NC(c1ccccc1)c1ccccc1)OCc1ccccc1 | 14.2 | -0.2 | 0.8 | 11.0* | 21.1* | 3.8 | 8.7 | 3.3 | 28.9* | 13.1*
O=C(CN1C(=O)c2cccc([N+](=O)[O-])c2C1=O)OCC(=O)N1CCCCC1 | -14.7 | -0.1 | 2.6 | -0.1 | 3.2 | -13.1 | · | · | · | ·
COc1cccc(-n2c(-c3ccc4[nH]c(C)c(C)c4c3)n[nH]c2=S)c1 | 5.9 | -0.1 | -0.9 | 14.0* | 29.1* | 10.4 | 5.6 | 3.1 | -0.7 | 5.6
C[C@H]1CN([C@@H](C)CO)C(=O)c2cccc(NS(=O)(=O)c3ccc(F)cc3)c2O[C@H]1CN(C)Cc1ccc(Cl)c(Cl)c1 | 11.4 | 0.5 | · | 9.2* | 20.2* | -10.0 | 4.6 | 1.4 | 27.6* | 15.2*
COC(=O)[C@@]12CCCCC3=C1N(CCC3)C(=O)[C@H]2CC(=O)N1CCCC1 | · | 0.2 | · | -1.6 | -1.6 | · | · | · | · | ·

Compound activity: PubChem BioAssay, several laboratories
